# Experiments:
# Mus musculus [1] = assay: Toxicity in NOD/SCID mouse assessed as blood urea nitrogen level at 5 to 50 mg/kg, iv and po for 5 days; type: organism-based; parameters: dose 5-50 mg/kg, route oral; conditions: in vivo, 120 h
# SNB-75 = assay: Growth inhibition of human SNB75 cells by sulforhodamine B assay; type: functional
# NCI-H23 = assay: Growth inhibition of human NCI-H23 cells by sulforhodamine B assay; type: functional
# [2] = Growth inhibition of human MDA-MB-436 cells by sulforhodamine B assay; type: functional
# Ramos = assay: Cytotoxicity against human Ramos cells after 72 hrs by XTT assay; type: functional, cell-based
# How it was run: (§1)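 Cells grown at 37 °C, 5% CO2; HFF in DMEM with 10% FBS, PrEC in prostate epithelial growth medium. Adherent lines seeded overnight, suspension lines same day; compounds diluted from DMSO stocks into media at various final concentrations, 72 h exposure. XTT reagent added 4 h, absorbance 490 nm (reference 690 nm). Growth as % of vehicle; IC50 from sigmoidal dose-response fit; mean ± SEM, three independent experiments.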
# HOP-62 = assay: Growth inhibition of human HOP62 cells by sulforhodamine B assay; type: functional
# MDA-MB-468 = assay: Growth inhibition of human MDA-MB-468 cells by sulforhodamine B assay; type: functional
# SK-MEL-28 = assay: Cytotoxicity against human SK-MEL-28 cells after 72 hrs by XTT assay; type: functional, cell-based; conditions: SK-MEL-28, 72 h; how it was run: as §1
# MOLT-4 = assay: Cytotoxicity against human MOLT4 cells after 72 hrs by XTT assay; type: functional, cell-based; conditions: MOLT-4, 72 h; how it was run: as §1
# U-251 = assay: Growth inhibition of human U251 cells by sulforhodamine B assay; type: functional
# Mus musculus [3] = assay: Toxicity in NOD/SCID mouse transplanted with human JeKo1 cells assessed as fatalities at 5 to 50 mg/kg, iv and po for 5 days; type: organism-based; parameters: dose 5-50 mg/kg, route oral; conditions: in vivo, 120 h
# A549 = assay: Growth inhibition of human A549 cells by sulforhodamine B assay; type: functional
# KM12 = assay: Growth inhibition of human KM12 cells by sulforhodamine B assay; type: functional
# PC-3 = assay: Growth inhibition of human PC3 cells by sulforhodamine B assay; type: functional
# Mus musculus [4] = assay: Toxicity in NOD/SCID mouse assessed as creatinine level at 5 to 50 mg/kg, […] for 5 days; type: organism-based; parameters: dose 5-50 mg/kg; conditions: in vivo, po, 120 h
# PrEC = assay: Cytotoxicity against human PrEC cells after 72 hrs by XTT assay; type: cell-based; how it was run: as §1
# Mus musculus [5] = assay: Toxicity in NOD/SCID mouse assessed as calcium level at 5 to 50 mg/kg, iv and po for 5 days; type: organism-based; parameters: dose 5-50 mg/kg, route oral; conditions: in vivo, 120 h
# SF-295 = assay: Growth inhibition of human SF295 cells by sulforhodamine B assay; type: functional
# Mus musculus [6] = assay: Toxicity in NOD/SCID mouse assessed as total protein level at 5 to 50 mg/kg, […] for 5 days; type: organism-based; parameters: dose 5-50 mg/kg; conditions: in vivo, po, 120 h
# LOX IMVI = assay: Growth inhibition of human LOXIMVI cells by sulforhodamine B assay; type: functional
# 786-0 = assay: Growth inhibition of human 786-0 cells by sulforhodamine B assay; type: functional
# HFF = assay: Cytotoxicity against HFF cells after 72 hrs by XTT assay; type: cell-based; conditions: Homo sapiens; how it was run: as §1
# IGROV-1 = assay: Growth inhibition of human IGROV1 cells by sulforhodamine B assay; type: functional
# HCT-116 = assay: Growth inhibition of human HCT116 cells by sulforhodamine B assay; type: functional
# HCT-15 = assay: Growth inhibition of human HCT15 cells by sulforhodamine B assay; type: functional
# Mus musculus [7] = assay: Toxicity in NOD/SCID mouse assessed as glucose at 5 to 50 mg/kg, […] for 5 days; type: organism-based; parameters: dose 5-50 mg/kg; conditions: in vivo, po, 120 h
# [8] = read-out: Log10GI50 (converted)
# [9] = read-out: Log10LC50 (converted)
smiles,measurement,setting,value
CC(/C=C/[C@@H]1C[C@]2(CO2)CC(C)(C)O1)=C\C[C@H]1CC[C@@H](NC(=O)/C=C\[C@H](C)OC(=O)C(C)C)CC1,Activity,Mus musculus [1],Non-toxic
same,GI50,SNB-75; [8],5.37 µM
same,CC50,SNB-75; [9],> 100 µM
same,TGI,SNB-75; read-out: Log10TGI (converted),> 100 µM
same,GI50,NCI-H23; [8],0.537 µM
same,CC50,NCI-H23; [9],> 100 µM
same,TGI,NCI-H23; read-out: Log10TGI (converted),33.9 µM
same,GI50,[2]; [8],0.229 µM
same,CC50,[2]; [9],> 100 µM
same,TGI,[2]; read-out: Log10TGI (converted),16.2 µM
same,IC50,Ramos,0.08 µM
same,GI50,HOP-62; [8],0.457 µM
same,CC50,HOP-62; [9],> 100 µM
same,TGI,HOP-62; read-out: Log10TGI (converted),> 100 µM
same,GI50,MDA-MB-468; [8],0.741 µM
same,CC50,MDA-MB-468; [9],> 100 µM
same,TGI,MDA-MB-468; read-out: Log10TGI (converted),39.8 µM
same,IC50,SK-MEL-28,0.55 µM
same,IC50,MOLT-4,0.08 µM
same,GI50,U-251; [8],0.363 µM
same,CC50,U-251; [9],> 100 µM
same,TGI,U-251; read-out: Log10TGI (converted),> 100 µM
same,Activity,Mus musculus [3],Non-toxic
same,GI50,A549; [8],0.912 µM
same,CC50,A549; [9],> 100 µM
same,TGI,A549; read-out: Log10TGI (converted),> 100 µM
same,GI50,KM12; [8],0.309 µM
same,CC50,KM12; [9],> 100 µM
same,TGI,KM12; read-out: Log10TGI (converted),> 100 µM
same,GI50,PC-3; [8],0.479 µM
same,CC50,PC-3; [9],> 100 µM
same,TGI,PC-3; read-out: Log10TGI (converted),38 µM
same,Activity,Mus musculus [4],Non-toxic
same,IC50,PrEC,7.01 µM
same,Activity,Mus musculus [5],Non-toxic
same,GI50,SF-295; [8],0.339 µM
same,CC50,SF-295; [9],> 100 µM
same,TGI,SF-295; read-out: Log10TGI (converted),2.51 µM
same,Activity,Mus musculus [6],Non-toxic
same,GI50,LOX IMVI; [8],0.0794 µM
same,CC50,LOX IMVI; [9],55 µM
same,GI50,786-0; [8],2.63 µM
same,CC50,786-0; [9],> 100 µM
same,TGI,786-0; read-out: Log10TGI (converted),> 100 µM
same,IC50,HFF,> 10 µM
same,GI50,IGROV-1; [8],0.851 µM
same,CC50,IGROV-1; [9],> 100 µM
same,TGI,IGROV-1; read-out: Log10TGI (converted),> 100 µM
same,GI50,HCT-116; [8],0.0708 µM
same,CC50,HCT-116; [9],> 100 µM
same,TGI,HCT-116; read-out: Log10TGI (converted),> 100 µM
same,GI50,HCT-15; [8],0.794 µM
same,CC50,HCT-15; [9],> 100 µM
same,TGI,HCT-15; read-out: Log10TGI (converted),34.7 µM
same,Activity,Mus musculus [7],Non-toxic
